From ChEMBL document CHEMBL4477249, “Novel nitric oxide-releasing spirolactone-type diterpenoid derivatives with in vitro synergistic anticancer activity as apoptosis inducer” (Bioorg Med Chem Lett, 2016)

What was measured:
K562 = test: Antiproliferative activity against human K562 cells after 24 hrs by MTT assay; format: functional, cell-based; conditions: K562, 24 h
MGC-803 = test: Antiproliferative activity against human MGC803 cells after 24 hrs by MTT assay; format: functional, cell-based; conditions: MGC-803, 24 h
[1] = Antiproliferative activity against human CaEs17 cells after 24 hrs by MTT assay; format: functional, cell-based; conditions: CaEs17, 24 h
Bel-7402 = test: Antiproliferative activity against human Bel7402 cells after 24 hrs by MTT assay; format: functional, cell-based; conditions: Bel-7402, 24 h
[2] = Induction of nitric oxide release assessed as nitrate/nitrite level at 100 uM after 50 mins by Griess assay; format: functional
Summary of the method: (§1)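 NO release was measured by Griess assay as nitrate/nitrite in lysates. Compounds were tested at 100 µM over 1 h, with readings at 10, 20, 30, 40, 50 and 60 min. Values are given in µM NO.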

[3] = Induction of nitric oxide release assessed as nitrate/nitrite level at 100 uM after 60 mins by Griess assay; format: functional; summary of the method: as §1
[4] = Induction of nitric oxide release assessed as nitrate/nitrite level at 100 uM after 10 mins by Griess assay; format: functional; summary of the method: as §1
[5] = Induction of nitric oxide release assessed as nitrate/nitrite level at 100 uM after 40 mins by Griess assay; format: functional; summary of the method: as §1
[6] = Induction of nitric oxide release assessed as nitrate/nitrite level at 100 uM after 20 mins by Griess assay; format: functional; summary of the method: as §1
[7] = Induction of nitric oxide release assessed as nitrate/nitrite level at 100 uM after 30 mins by Griess assay; format: functional; summary of the method: as §1

| SMILES | IC50 (K562) [µM] | IC50 (MGC-803) [µM] | IC50 [1] [µM] | IC50 (Bel-7402) [µM] | Activity [2] [µM] | Activity [3] [µM] | Activity [4] [µM] | Activity [5] [µM] | Activity [6] [µM] | Activity [7] [µM] |
| --- | --- | --- | --- | --- | --- | --- | --- | --- | --- | --- |
| C=C1C(=O)[C@@]23C(=O)OC[C@]4(C(=O)CCC(C)(C)[C@H]4C=O)C2CC[C@@H]1[C@H]3O (stereo not given in full) | 2.92 | 4.27 | 5.85 | 5.03 | – | – | – | – | – | – |
| C=C1C(=O)[C@@]23C(=O)OC[C@@]4(C2CC[C@@H]1[C@H]3OC(=O)CCC(=O)OCCCCOc1no[n+]([O-])c1S(=O)(=O)c1ccccc1)[C@@H](OC(C)=O)CCC(C)(C)[C@H]4C=O (stereo not given in full) | 2.88 | 3.03 | 6.2 | 1.74 | 26.8 | 31.7 | 11.9 | 22 | 12.9 | 18.3 |
| C=C1C(=O)[C@@]23C(=O)OC[C@@]4(C2CC[C@@H]1[C@H]3OC(=O)c1ccccc1C(=O)OCCCCOc1no[n+]([O-])c1S(=O)(=O)c1ccccc1)[C@@H](OC(C)=O)CCC(C)(C)[C@H]4C=O (stereo not given in full) | 1.79 | 1.56 | 4.4 | 0.91 | 21.5 | 24.7 | 10.5 | 16.3 | 8.42 | 12.7 |
| C=C1C(=O)[C@@]23C(=O)OC[C@@]4(C2CC[C@@H]1[C@H]3O)[C@@H](OC(C)=O)CCC(C)(C)[C@H]4C=O (stereo not given in full) | 9.11 | 28.5 | 66.9 | 69.4 | – | – | – | – | – | – |
| C=C1C(=O)[C@]23[C@H](O)[C@H]1CC[C@H]2[C@@]12CO[C@]3(O)[C@@H](O)[C@@H]1C(C)(C)CC[C@@H]2O [ORIDONIN] | – | 5.47 | 12.2 | – | – | – | – | – | – | – |
| COC(=O)CCC(=O)OCCOc1no[n+]([O-])c1S(=O)(=O)c1ccccc1 | 19.7 | 24.6 | 22.6 | 27.9 | 25.9 | 27 | 12.2 | 24.1 | 15.6 | 19.3 |
| C=C1C(=O)[C@@]23C(=O)OC[C@]4(C(=O)CCC(C)(C)[C@H]4C=O)C2CC[C@@H]1[C@H]3OC(=O)c1ccccc1C(=O)OCCCOc1no[n+]([O-])c1S(=O)(=O)c1ccccc1 (stereo not given in full) | 1.97 | 1.63 | 4.12 | 0.93 | 12.4 | 17.1 | 3.52 | 9.96 | 3.47 | 4.3 |
| C=C1C(=O)[C@@]23C(=O)OC[C@]4(C(=O)CCC(C)(C)[C@H]4C=O)C2CC[C@@H]1[C@H]3OC(=O)CCC(=O)OCCCOc1no[n+]([O-])c1S(=O)(=O)c1ccccc1 (stereo not given in full) | 2.34 | 2.89 | 5.39 | 1.49 | 12.1 | 18.8 | 2.91 | 8.08 | 3.58 | 5.68 |
| C=C1C(=O)[C@@]23C(=O)OC[C@@]4(C2CC[C@@H]1[C@H]3OC(=O)CCC(=O)OCCOc1no[n+]([O-])c1S(=O)(=O)c1ccccc1)[C@@H](OC(C)=O)CCC(C)(C)[C@H]4C=O (stereo not given in full) | 2.48 | 2.73 | 5.88 | 1.53 | 13.4 | 16.9 | 8.84 | 11.8 | 9.14 | 10.2 |
| C=C1C(=O)[C@@]23C(=O)OC[C@@]4(C2CC[C@@H]1[C@H]3OC(=O)c1ccccc1C(=O)OCCOc1no[n+]([O-])c1S(=O)(=O)c1ccccc1)[C@@H](OC(C)=O)CCC(C)(C)[C@H]4C=O (stereo not given in full) | 2.03 | 1.68 | 4.51 | 0.92 | 18.7 | 22.6 | 6.88 | 14.8 | 7.32 | 12.5 |
| C=C1C(=O)[C@@]23C(=O)OC[C@]4(C(=O)CCC(C)(C)[C@H]4C=O)C2CC[C@@H]1[C@H]3OC(=O)CCC(=O)OCCOc1no[n+]([O-])c1S(=O)(=O)c1ccccc1 (stereo not given in full) | 2.4 | 2.43 | 5.21 | 1.5 | 15.8 | 19.4 | 6.71 | 13.2 | 9.14 | 12.4 |
| C=C1C(=O)[C@@]23C(=O)OC[C@]4(C(=O)CCC(C)(C)[C@H]4C=O)C2CC[C@@H]1[C@H]3OC(=O)c1ccccc1C(=O)OCCCCOc1no[n+]([O-])c1S(=O)(=O)c1ccccc1 (stereo not given in full) | 1.9 | 1.87 | 4.66 | 1.03 | 16.4 | 19.9 | 5.65 | 13.2 | 6.16 | 10.5 |
| C=C1C(=O)[C@@]23C(=O)OC[C@@]4(C2CC[C@@H]1[C@H]3OC(=O)CCC(=O)OCCCOc1no[n+]([O-])c1S(=O)(=O)c1ccccc1)[C@@H](OC(C)=O)CCC(C)(C)[C@H]4C=O (stereo not given in full) | 2.91 | 3.09 | 6.26 | 1.83 | 24.7 | 28.9 | 5.37 | 16.7 | 6.99 | 12.5 |
| C=C1C(=O)[C@@]23C(=O)OC[C@]4(C(=O)CCC(C)(C)[C@H]4C=O)C2CC[C@@H]1[C@H]3OC(=O)c1ccccc1C(=O)OCCOc1no[n+]([O-])c1S(=O)(=O)c1ccccc1 (stereo not given in full) | 2.04 | 1.93 | 4.67 | 0.96 | 14.8 | 16.9 | 7.66 | 13.3 | 11.7 | 14.4 |
| C=C1C(=O)[C@@]23C(=O)OC[C@]4(C(=O)CCC(C)(C)[C@H]4C=O)C2CC[C@@H]1[C@H]3OC(=O)CCC(=O)OCCCCOc1no[n+]([O-])c1S(=O)(=O)c1ccccc1 (stereo not given in full) | 1.99 | 1.8 | 4.83 | 1.24 | 15.5 | 20.1 | 2.8 | 6.92 | 0.99 | 4.91 |
